A selection: hits, their analogues and other compounds. The true share with any hit is near 2.9%.
PAX8 reporter: lowers PAX8-driven luciferase in RMG-I cells. 360,000 compounds, 1.2% hits. inhibition, % at 12.6 µM. RMG-I TPO-luciferase reporter, SteadyGlo, 24 h;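 active means mean replicate inhibition at least 60% with every replicate also reaching 60%; inconclusive means only one of the two criteria is met; inactive means mean below 60% and not all replicates reaching 60%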;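 further: luciferase light reporting Pax8 driven TPO promoter activity; plate controls were median of neutral control wells for no effect and mitoxantrone controls for full effect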
GSIS activator: primary screen for activators of insulin secretion dependent on glucose, INS-1E cells, GLuc reporter luminescence; INS-1E GLuc reporter insulin secretion, 2-3 h; activation, % at 16.6 µM; 370,000 compounds, 0.61% hits;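 active means lowest replicate activation of at least 40%, so every replicate reaches that level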;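 further: 0% = median of neutral control wells and 100% = median of IBMX positive control wells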
CDK5 inh: CDK5/p35 (human) kinase inhibition; Q00535+Q15078; 330,000 compounds, 0.01% hits; inhibition, % at 10 µM; Recombinant CDK5/p35, ADP-Glo luminescence, 60 min;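 active means highest replicate inhibition of at least 50% and at least 75% of replicates reaching 50%; inconclusive means only one of the two criteria met; inactive means both criteria failed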;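 further: plate controls were DMSO neutral control for no effect and GW8510 at 10 µM for full effect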
dFosB activator: enhances mouse delta FosB homodimer DNA binding. purified delta FosB, TAMRA-CDK5 oligo fluorescence polarization; percent of positive-control signal above neutral wells. activation, % at 25 µM. 340,000 compounds, 0.99% hits. AID 493131;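 active means mean activation above about 17%, with every replicate also reaching it, limit read from the data, passing the limit was not always enough; inconclusive means only one of the two conditions met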
Target sequence (P13346 whole entry, looked up): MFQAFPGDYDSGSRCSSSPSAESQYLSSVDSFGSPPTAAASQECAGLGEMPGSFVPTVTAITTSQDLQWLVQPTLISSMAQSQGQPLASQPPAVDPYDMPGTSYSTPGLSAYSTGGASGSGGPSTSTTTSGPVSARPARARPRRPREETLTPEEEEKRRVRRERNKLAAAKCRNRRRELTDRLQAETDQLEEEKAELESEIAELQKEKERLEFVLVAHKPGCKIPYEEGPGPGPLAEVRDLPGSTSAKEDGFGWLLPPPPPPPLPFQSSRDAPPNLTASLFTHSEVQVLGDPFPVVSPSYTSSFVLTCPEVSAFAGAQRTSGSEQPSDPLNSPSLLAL
Cneo AK release: Cryptococcus neoformans lysis via adenylate kinase release; C. neoformans lysis, adenylate kinase release luminescence, 4 h; normalised: neutral wells 0, clomiphene wells 100; lysis activity, % at 15 µM; 360,000 compounds, 0.2% hits; AID 651654;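 active means mean lysis activity across replicates of at least 80%, whatever share of replicates individually reach that level; inactive means mean lysis activity below 80%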
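Schedule: static 4 h at 37 °C with compound, 1 h detection; system: C. neoformans cells; benchmarks: Clomiphene as positive control; buffer or medium: fresh YPD medium; measure: luminescence rise reflecting yeast cell lysis; measured by: luminescent adenylate kinase detection reagent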
HIV Env fusion: inhibitors of HIV Env-mediated cell fusion; HeLa-JRFL Env/CEM21 cell fusion, luciferase; inhibition, % at 12.3 µM; 360,000 compounds, 1.1% hits; AID 651610;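 active means mean replicate inhibition score of at least 50 and every replicate individually at or above 50; inconclusive means only one of the two criteria met; inactive means mean below 50 and not all replicates reaching 50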;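 further: 0% = plate neutral controls and 100% = maraviroc near 300 nM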
* marks the source's active call; other numbers are inactive results; u = inconclusive; x = no result given; ! = a repeat was not active; [ ] = another dose, or the depositor's remark.

SMILES	PAX8 reporter	GSIS activator	CDK5 inh	dFosB activator	Cneo AK release	HIV Env fusion
N#Cc1c(-c2ccco2)cc(C2CC2)nc1N	x	71*	0	-22	1	-62
c1ccc(C[n+]2cccc3c4ccccc4ccc32)cc1	x	x	0	2	-4	x
Cc1cccc(NC(=O)CSCC(=O)Nc2cc(C(F)(F)F)ccc2N2CCOCC2)c1	2	-22	x	x	0	69*
Cc1nc(SCC(=O)Nc2nc3ccccc3s2)c(C#N)c(C)c1C	108*	5	1	4	x	63*
O=C(C[C@H]1C[C@@H]2c3cc(NC(=O)C4CCOCC4)ccc3O[C@@H]2[C@@H](CO)O1)NCc1ccccc1F	-3	0	x	x	1	82*[16.7 µM]
CC1CCN(C(=O)c2ncn3c2C(=O)NC[C@@H]3C)CC1	1	-22	x	x	x	101*
N#Cc1sc2nc3c(c(-c4ccco4)c2c1N)CCCC3	x	x	1	-7	1	x
C[C@H]1CN([C@@H](C)CO)C(=O)c2cccc(NS(=O)(=O)c3ccc(Cl)cc3)c2O[C@@H]1CN(C)CC1CC1	-3	x	x	x	89*	-20[16.7 µM]
CCS(=O)(=O)CCSc1nc2ccccc2s1	x	x	0	6	1	x
CCC(=O)N(C)C[C@H]1Oc2ncc(-c3ccc(F)cc3)cc2C(=O)N([C@@H](C)CO)C[C@H]1C	x	17	x	x	-1	10[16.7 µM]
C[C@@H]1CCCCO[C@H](CN(C)C(=O)c2ccncc2)[C@H](C)CN([C@H](C)CO)C(=O)c2cc(NC(=O)CCC(F)(F)F)ccc2O1	-17	1	x	x	82*	7[16.7 µM]
C[C@H]1CN([C@@H](C)CO)C(=O)c2cc(NC(=O)Cc3cn(C)c4ccccc34)ccc2O[C@H]1CN(C)C(=O)Nc1ccc(C(F)(F)F)cc1	x	-4	x	x	3	4[16.7 µM]
C[C@@H]1CN([C@H](C)CO)C(=O)Cc2cc(NC(=O)C3CCCCC3)ccc2O[C@@H]1CN(C)Cc1ccncc1	x	14	x	x	-1	18[16.7 µM]
Cc1ccc(S(=O)(=O)N(C)C[C@@H]2OCc3ccccc3-c3c(n(C)c4ccccc34)C(=O)N([C@H](C)CO)C[C@@H]2C)cc1	71*!	-17	x	x	x	95*
C[C@H](CO)N1C[C@H](C)[C@@H](CN(C)Cc2ccc(Cl)c(Cl)c2)OCCCC[C@H](C)Oc2ccc(NC(=O)c3ccccc3)cc2C1=O	28	20	x	x	15	19[16.7 µM]
CC(C)(Sc1ccc(CCN(CCCCC2CCCCC2)C(=O)NC2CCCCC2)cc1)C(=O)O	-19	x	2	-18	-2	57*
CN(c1cccc(NC(=O)CSc2ccc(Cl)cc2)c1)S(C)(=O)=O	x	-17	-1	-5	1	61*
COc1ccc(NC(=O)N(C)C[C@@H]2OCCCC[C@@H](C)Oc3ccc(NC(=O)C4CCCCC4)cc3C(=O)N([C@H](C)CO)C[C@H]2C)cc1	x	-13	x	x	-3	-48[16.7 µM]
CCc1ccc(CNC(=O)CC2C(=O)NCCN2Cc2ccccc2F)nc1 (stereo not given)	-8	14	-1	-9	1	56*
S=C1Cc2ccccc2N1	106*	-16	1	-15	-2	73*
CO[C@@H]1CN(C)C(=O)c2ccc(NC(C)=O)cc2OC[C@@H](C)N(C(=O)Cc2cccnc2)C[C@H]1C	-23	2	x	x	97*	-18[16.7 µM]
C[C@H]1CCCCO[C@H](CN(C)Cc2ccc(Cl)c(Cl)c2)[C@@H](C)CN([C@@H](C)CO)C(=O)c2cc(NC(=O)Nc3ccc(F)cc3)ccc2O1	92*	-18	x	x	-4	72*[16.7 µM]
CCS(=O)(=O)N1CCCCN2[C@@H](CO)[C@@H](c3ccc(-c4ccc(C#N)cc4)cc3)[C@@H]2C1	7	-12	x	x	0	x
CO[C@H]1CN(C)C(=O)c2cc(NC(=O)c3ccc4c(c3)OCO4)ccc2OC[C@H](C)N(CCC(F)(F)F)C[C@@H]1C	x	-10	x	x	x	x
COc1ccc(S(=O)(=O)Nc2ccc3c(c2)C(=O)N([C@@H](C)CO)C[C@H](C)[C@@H](CN(C)S(=O)(=O)c2ccc(Cl)cc2)OCCCC[C@@H](C)O3)cc1	67*	-17	x	x	31	13[16.7 µM]
SMILES	PAX8 reporter	GSIS activator	CDK5 inh	dFosB activator	Cneo AK release	HIV Env fusion
C[C@@H]1CN([C@H](C)CO)C(=O)c2cc(NS(=O)(=O)c3ccccc3)ccc2O[C@@H](C)CCCCO[C@@H]1CN(C)CC1CCCCC1	89*	-8	x	x	2	4[16.7 µM]
COC(=O)c1ccc2c(c1)C(NC(C)=O)CCc1cc(OC)c(OC)c(OC)c1-2 (stereo not given)	85*	-7	1	-7	x	-2
O=C1CN(S(=O)(=O)Cc2ccccc2)C[C@H]2[C@H](c3ccc(C#CC4CC4)cc3)[C@H](CO)N12	5	-12	x	x	x	x
COc1ccc(NC(=O)N(C)C[C@@H]2Oc3ccc(NS(=O)(=O)c4cccs4)cc3CC(=O)N([C@@H](C)CO)C[C@H]2C)cc1	13	-12	x	x	3	-4[16.7 µM]
C[C@@H]1CN([C@H](C)CO)C(=O)c2cc(C#Cc3ccccc3)cnc2O[C@@H]1CN(C)CC1CCOCC1	x	5	x	x	3	5[16.7 µM]
C[C@@H]1CCCCO[C@@H](CN(C)S(=O)(=O)c2ccc(F)cc2)[C@@H](C)CN([C@H](C)CO)C(=O)c2cc(NC(=O)Cc3ccccc3)ccc2O1	0	2	x	x	4	20[16.7 µM]
CCCNC(=O)N1CC2(CN(C(=O)CCC)C2)c2c(n(C)c3cc(OC)ccc23)[C@@H]1CO	x	12	x	x	x	x
S=C(NN=C(c1ccccc1)c1ccccn1)N(Cc1ccccn1)Cc1ccccn1	x	12	0	-12	x	76*
COCC(=O)Nc1ccc2c(c1)OC[C@H](C)N(C(=O)Cc1ccccn1)C[C@@H](C)[C@@H](OC)CN(C)C2=O	x	0	x	x	-4	x
CC(=O)Nc1ccc(S(=O)(=O)N(Cc2ccccc2)C(C)C)cc1	-11	x	1	-2	-1	84*
O=C(C[C@H]1CC[C@H]2[C@@H](COC[C@@H](O)CN2C(=O)c2cc(Cl)cc(Cl)c2)O1)N1CCc2ccccc2C1	20	-1	x	x	0	33[16.7 µM]
COc1ccc(NC(=O)N2CCCCN3[C@H](C2)[C@@H](c2ccc(C#Cc4ccccc4)cc2)[C@@H]3CO)cc1	92*	x	x	x	6	x
O=C(Cc1ccncc1)Nc1ccc2c(c1)[C@@H]1C[C@H](CC(=O)N3CCc4ccccc4C3)O[C@H](CO)[C@@H]1O2	-12	-20	x	x	42	5[16.7 µM]
N#Cc1ccc(-c2ccc(C3[C@@H]4CN(C(=O)Nc5ccc(C(F)(F)F)cc5)C[C@H]3N4)cc2)cc1 (stereo not given in full)	15	49	x	x	x	x
C[C@@H]1CN([C@H](C)CO)C(=O)c2cc(NS(=O)(=O)c3ccc(Cl)cc3)ccc2O[C@@H](C)CCCCO[C@H]1CN(C)C(=O)Nc1ccc(C(F)(F)F)cc1	102*	6	x	x	-2	55*[16.7 µM]
O=C(CC(F)(F)F)N1C[C@H]2[C@@H](c3ccccc31)[C@@H](CO)N2C(=O)c1cccnc1	5	0	x	x	-1	x
CCN(CC)CC(C)(C)C(=O)/C=C/c1ccc(/C=C/C(=O)C(C)(C)CN(CC)CC)cc1	123*	5	1	-4	x	55*
C[C@H]1CN([C@@H](C)CO)C(=O)Cc2cc(NC(=O)Nc3ccc4c(c3)OCO4)ccc2O[C@H]1CN(C)S(=O)(=O)c1cccs1	20	-41	x	x	2	92*[16.7 µM]
CC1(C)CC2CC(C)(CN2S(=O)(=O)c2cccc(C(=O)OCC(=O)NC(N)=O)c2)C1 (stereo not given)	-14	7	0	-13	3	91*
CC(C)(C)n1ncc2c(=O)n(Cc3cccc(Cn4cnc5c(cnn5C(C)(C)C)c4=O)c3F)cnc21	79*	-39	0	0	-4	92*

Compound activity as filed in PubChem BioAssay.
